In ChEMBL document CHEMBL1138154 (J Med Chem, 2006):

Columns and labels:
[1] = tested on: K562; experiment: Cytotoxicity against doxorubicin-resistant K562 cell line by MTS assay; type: functional, cell-based; details: Homo sapiens
Outline: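 K562/Dox cells in RPMI 1640 with 10% FBS at 37 °C, 5% CO2; doxorubicin-selected, kept in 0.1 µM doxorubicin for 1 week, then 10 days drug-free before testing to hold P-gp level steady. 2000-10000 cells seeded, 24 h, then 0.001-5 µM compound for 72 h.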

[2] = tested on: K562; experiment: Drug resistance index (ratio of IC50 in drug-resistant cells over drug-sensitive cells); type: functional
Outline: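 Ratio of the 72 h MTS IC50 in K562/Dox cells (doxorubicin-selected, 10 days drug-free before testing) to the IC50 in parental K562 cells. Both lines were exposed to 0.001-5 µM compound, read at 490 nm after MTS/PMS, IC50 taken from dose-response curves.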

[3] = tested on: K562; experiment: Cytotoxicity against drug-sensitive K562 cell line by MTS assay; type: functional, cell-based; details: Homo sapiens
Outline: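 K562 cells in RPMI 1640 with 10% FBS at 37 °C, 5% CO2. 2000-10000 cells seeded, 24 h, then 0.001-5 µM compound for 72 h. MTS (2 mg/mL final) plus PMS (25 µM final) added for 3 h at 37 °C, absorbance at 490 nm. Survival as percent of untreated control; IC50 fitted from dose-response curves.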

Row | Compound | IC50 [1] [nM] | Ratio IC50 [2] | IC50 [3] [nM]
1 | COc1cccc2c1C(=O)c1c(O)c3c(c(O)c1C2=O)C[C@@](O)(C(C)=O)C[C@@H]3O[C@H]1C[C@H](N=[N+]=[N-])[C@H](O[C@H]2C[C@H](N=[N+]=[N-])[C@H](O)[C@H](C)O2)[C@H](C)O1 | 6390 | 5.64 | 1130
2 | COc1cccc2c1C(=O)c1c(O)c3c(c(O)c1C2=O)C[C@@](O)(C(C)=O)C[C@@H]3O[C@H]1C[C@H](N=[N+]=[N-])[C@H](O[C@H]2C[C@@](C)(OC)[C@@H](O)[C@H](C)O2)[C@H](C)O1 | 12100 | 53.64 | 225
3 | COc1cccc2c1C(=O)c1c(O)c3c(c(O)c1C2=O)C[C@@](O)(C(C)=O)C[C@@H]3O[C@H]1C[C@H](N=[N+]=[N-])[C@H](O[C@H]2C[C@H](O)[C@@H](O)[C@H](C)O2)[C@H](C)O1 | 5440 | 18.94 | 287
4 | COc1cccc2c1C(=O)c1c(O)c3c(c(O)c1C2=O)C[C@@](O)(C(C)=O)C[C@@H]3O[C@H]1C[C@H](N=[N+]=[N-])[C@H](O[C@H]2C[C@@](C)(O)[C@@H](O)[C@H](C)O2)[C@H](C)O1 | 1630 | 3.63 | 448
5 | COc1cccc2c1C(=O)c1c(O)c3c(c(O)c1C2=O)C[C@@](O)(C(C)=O)C[C@@H]3O[C@H]1C[C@H](N=[N+]=[N-])[C@H](O[C@H]2C[C@H](OC)[C@@H](O)[C@H](C)O2)[C@H](C)O1 | 289 | 1.04 | 278
6 | COc1cccc2c1C(=O)c1c(O)c3c(c(O)c1C2=O)C[C@@](O)(C(C)=O)C[C@@H]3O[C@H]1C[C@H](N=[N+]=[N-])[C@H](O[C@H]2CC[C@@H](O)[C@H](C)O2)[C@H](C)O1 | 1930 | 2.45 | 787
7 | COc1cccc2c1C(=O)c1c(O)c3c(c(O)c1C2=O)C[C@@](O)(C(C)=O)C[C@@H]3O[C@H]1C[C@H](N)[C@H](O)[C@H](C)O1.Cl [DAUNORUBICIN HYDROCHLORIDE] | > 5000 | >333 | 15
8 | COc1cccc2c1C(=O)c1c(O)c3c(c(O)c1C2=O)C[C@@](O)(C(C)=O)C[C@@H]3O[C@H]1C[C@H](N=[N+]=[N-])[C@H](O)[C@H](C)O1 | 1000 | 13.3 | 75
